Results as given in ChEMBL document CHEMBL5346918, “Design, synthesis and biological evaluation of Nucleosidic CD99 inhibitors that selectively reduce Ewing sarcoma viability” (Eur J Med Chem, 2023).
Active and inactive are the calls of the source. No cut-off for these calls is given here.

How the values were obtained:
[1] = Cytotoxicity against human A4573 cells assessed as reduction in cell viability incubated for 48 hrs by CellTiter-Blue reagent based […] assay; type: functional; conditions: A4573, 48 h
Outline: (§1)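 Cells seeded and grown to 60–80% confluency (usually 18–24 h), then treated 48 h with a range of concentrations prepared in each line's medium. CellTiter-Blue reagent added at the end of treatment and incubated 3–5 h at 37 °C, 5% CO₂. Fluorescence read at 560 nm excitation and 590 nm emission. IC50 from nonlinear regression, log(inhibitor) vs. normalized response.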

143B = assay: Cytotoxicity against human 143B cells assessed as reduction in cell viability incubated for 48 hrs by CellTiter-Blue reagent based […] assay; type: functional
Outline: (§2)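 Cells grown in their own media at 37 °C, 5% CO2, mycoplasma-tested. At 60–80% confluency, treated 48 h with a range of concentrations made in medium. CellTiter-Blue added for 3–5 h at 37 °C, fluorescence read at ex 560/em 590 nm. IC50 from nonlinear regression (log(inhibitor) vs normalized response); mean ± SD of duplicate or triplicate determinations.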

CD99 antigen [2] = biological target: T1, CD99 antigen (Homo sapiens, UniProt P14209); assay: Binding affinity to N-terminal biotin-tagged recombinant human CD99 extracellular domain (23 to 122 residues) expressed in Escherichia coli BL21(DE3) assessed as dissociation rate constant by surface plasmon resonance analysis
T1 sequence (P14209 whole entry): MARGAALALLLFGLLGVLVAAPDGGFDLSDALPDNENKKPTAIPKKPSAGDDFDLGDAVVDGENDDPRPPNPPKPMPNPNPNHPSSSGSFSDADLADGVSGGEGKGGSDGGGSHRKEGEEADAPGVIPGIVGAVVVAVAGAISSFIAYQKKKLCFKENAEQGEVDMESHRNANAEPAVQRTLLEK
Outline: (§3)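 Bacterially expressed recombinant CD99 extracellular domain amine-coupled to CM5 chip (10 mM sodium acetate pH 4.0, ~3500 RU). Analytes injected at various concentrations in PBS-P pH 7.4 + 1% DMSO at 50 μL/min. Contact time 60 s, dissociation 300 s, regeneration with 15 s H3PO4 pulse. Duplicate injections; sensorgrams fitted to 1:1 kinetic model.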

HOS = assay: Cytotoxicity against human HOS cells assessed as reduction in cell viability incubated for 48 hrs by CellTiter-Blue reagent based […]; type: functional; outline: as §2
U2OS [3] = assay: Induction of apoptosis in human U2OS cells assessed as increase in hypodiploid subG1 population at 4 to 16 uM incubated for 48 hrs by propidium iodide staining based flow cytometry; type: functional, cell-based; conditions: dose 4-16 µM
Outline: (§4)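 Cells treated 48 h at 4, 8 or 16 μM, then adherent and floating cells pooled, fixed in ice-cold 70% ethanol 1 h, treated with RNase A 100 μg/mL, stained with propidium iodide 50 μg/mL for 1 h on ice. Sub-G1 fraction measured by flow cytometry.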

CD99 antigen [4] = biological target: T1, CD99 antigen; assay: Binding affinity to N-terminal biotin-tagged recombinant human CD99 extracellular domain (23 to 122 residues) expressed in Escherichia coli BL21(DE3) by surface plasmon resonance analysis; outline: as §3
RD = assay: Cytotoxicity against human RD cells assessed as reduction in cell viability incubated for 48 hrs by CellTiter-Blue reagent based […] assay; type: functional; outline: as §2
[5] = Cytotoxicity against human COG-E-352 cells assessed as reduction in cell viability incubated for 48 hrs by CellTiter-Blue reagent based […] assay; type: functional; conditions: COG-E-352, 48 h; outline: as §2
U2OS [6] = assay: Induction of apoptosis in human U2OS cells assessed as PARP cleavage at 4 to 16 uM incubated for 48 hrs by western blot analysis; type: functional, cell-based; conditions: dose 4-16 µM
Outline: (§5)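 U-2 OS cells treated 48 h at 4, 8 or 16 μM; total lysates immunoblotted for cleaved PARP and cleaved caspase 3, actin as loading and normalization control.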

SJRH30 = assay: Cytotoxicity against human Rh30 cells assessed as reduction in cell viability incubated for 48 hrs by CellTiter-Blue reagent based […] assay; type: functional; conditions: SJRH30, 48 h
TC-32 [7] = assay: Induction of apoptosis in human TC-32 cells assessed as PARP cleavage at 4 to 16 uM incubated for 48 hrs by western blot analysis; type: functional, cell-based; conditions: dose 4-16 µM
Outline: (§6)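 TC-32 cells treated 48 h at 4, 8 or 16 μM; total lysates immunoblotted for cleaved PARP and cleaved caspase 3, actin as loading and normalization control; ECL imaging with densitometry.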

SAOS-2 = assay: Cytotoxicity against human SAOS-2 cells assessed as reduction in cell viability incubated for 48 hrs by CellTiter-Blue reagent based […] assay; type: functional; conditions: SAOS-2, 48 h; outline: as §1
[8] = Cytotoxicity against human TC71 cells assessed as reduction in cell viability incubated for 48 hrs by CellTiter-Blue reagent based […] assay; type: functional; conditions: TC-71, 48 h; outline: as §1
U2OS [9] = assay: Induction of apoptosis in human U2OS cells assessed as caspase-3 cleavage at 4 to 16 uM incubated for 48 hrs by western blot analysis; type: functional, cell-based; conditions: dose 4-16 µM; outline: as §5
U2OS [10] = assay: Cytotoxicity against human U2OS cells assessed as reduction in cell viability incubated for 48 hrs by CellTiter-Blue reagent based […] assay; type: functional; outline: as §1
U-87 MG = assay: Cytotoxicity against human U-87 MG cells assessed as reduction in cell viability incubated for 48 hrs by CellTiter-Blue reagent based […] assay; type: functional, U-87MG ATCC; outline: as §2
PC-3 = assay: Cytotoxicity against human PC-3 cells assessed as reduction in cell viability incubated for 48 hrs by CellTiter-Blue reagent based […] assay; type: functional; conditions: PC-3, 48 h; outline: as §2
[11] = biological target: T2, CD99 antigen (Homo sapiens) (UniProt P14209); assay: Binding affinity to N-terminal biotin-tagged recombinant human CD99 extracellular domain (23 to 122 residues) expressed in Escherichia coli BL21(DE3) assessed as association rate constant by surface plasmon resonance analysis; outline: as §3
T2 sequence (whole entry): T1 sequence (P14209 whole entry)

HeLa = assay: Cytotoxicity against human HeLa cells assessed as reduction in cell viability incubated for 48 hrs by CellTiter-Blue reagent based […] assay; type: functional; outline: as §2
TC-32 [12] = assay: Induction of apoptosis in human TC-32 cells assessed as caspase-3 cleavage at 4 to 16 uM incubated for 48 hrs by western blot analysis; type: functional, cell-based; conditions: dose 4-16 µM; outline: as §6
[13] = Cytotoxicity against human MG-63.3 cells assessed as reduction in cell viability incubated for 48 hrs by CellTiter-Blue reagent based […] assay; type: functional; conditions: MG-63.3, 48 h; outline: as §2
TC-32 [14] = assay: Induction of apoptosis in human TC-32 cells assessed as increase in hypodiploid subG1 population at 4 to 16 uM incubated for 48 hrs by propidium iodide staining based flow cytometry; type: functional, cell-based; conditions: dose 4-16 µM; outline: as §4
[15] = biological target: T2, CD99 antigen (Homo sapiens); assay: Binding affinity to CD99 in human TC71 cells assessed as protein stabilization at 80 uM incubated for 30 mins and measured at 51 to 99 degC by CETSA analysis; type: cell-based
Outline: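 TC-71 cell lysate mixed with compound at 80 μM final, aliquots heated at various temperatures; thermally stable CD99 remaining in solution detected by western blot with anti-CD99 antibody and quantified by densitometry relative to untreated lysate.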

[16] = Cytotoxicity against human MHH-ES cells assessed as reduction in cell viability incubated for 48 hrs by CellTiter-Blue reagent based […] assay; type: functional
[17] = Cytotoxicity against human SK-ES cells assessed as reduction in cell viability incubated for 48 hrs by CellTiter-Blue reagent based […] assay; type: functional; outline: as §2
A 172 = assay: Cytotoxicity against human A-172 cells assessed as reduction in cell viability incubated for 48 hrs by CellTiter-Blue reagent based […] assay; type: functional; conditions: A 172, 48 h; outline: as §2
TC-32 [18] = assay: Cytotoxicity against human TC-32 cells assessed as reduction in cell viability incubated for 48 hrs by CellTiter-Blue reagent based […] assay; type: functional; conditions: TC-32, 48 h; outline: as §1
[19] = Cytotoxicity against human HEK293 cells assessed as reduction in cell viability incubated for 48 hrs by CellTiter-Blue reagent based […] assay; type: toxicity; outline: as §2
A549 = assay: Cytotoxicity against human A549 cells assessed as reduction in cell viability incubated for 48 hrs by CellTiter-Blue reagent based […] assay; type: functional; conditions: A549, 48 h
[20] = Cytotoxicity against human STA-ET-7.2 cells assessed as reduction in cell viability incubated for 48 hrs by CellTiter-Blue reagent based […] assay; type: functional; conditions: STA-ET-7.2, 48 h
U2OS [21] = assay: Induction of apoptosis in human U2OS cells assessed as PARP cleavage at 0.1 to 0.4 uM incubated for 48 hrs by western blot analysis; type: functional, cell-based; conditions: dose 0.1-0.4 µM
Outline: (§7)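 Cells treated 48 h with three concentrations per agent (0.1, 0.2 or 0.4 μM for one; 10, 20 or 40 μM for another). Total cell lysates immunoblotted for PARP and caspase 3 and their cleaved products. Actin used as loading control and for normalization. ECL signal imaged on PVDF, bands quantified by densitometry.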

TC-32 [22] = assay: Induction of apoptosis in human TC-32 cells assessed as increase in hypodiploid subG1 population at 0.1 to 0.4 uM incubated for 48 hrs by propidium iodide staining based flow cytometry; type: functional, cell-based; conditions: dose 0.1-0.4 µM
Outline: (§8)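 Treatment same as the apoptosis blots (48 h; 0.1–0.4 μM or 10–40 μM). Adherent cells trypsinized and pooled with floating cells, then washed in PBS. Fixed in ice-cold 70% ethanol 1 h on ice, rehydrated, RNase A 100 μg/mL. Stained with propidium iodide at 50 μg/mL final for 1 h on ice. Sub-G1 fraction read by flow cytometry.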

TC-32 [23] = assay: Induction of apoptosis in human TC-32 cells assessed as PARP cleavage at 0.1 to 0.4 uM incubated for 48 hrs by western blot analysis; type: functional, cell-based; conditions: dose 0.1-0.4 µM; outline: as §7
TC-32 [24] = assay: Induction of apoptosis in human TC-32 cells assessed as caspase-3 cleavage at 0.1 to 0.4 uM incubated for 48 hrs by western blot analysis; type: functional, cell-based; conditions: dose 0.1-0.4 µM; outline: as §7
U2OS [25] = assay: Induction of apoptosis in human U2OS cells assessed as increase in hypodiploid subG1 population at 0.1 to 0.4 uM incubated for 48 hrs by propidium iodide staining based flow cytometry; type: functional, cell-based; conditions: dose 0.1-0.4 µM; outline: as §8
U2OS [26] = assay: Induction of apoptosis in human U2OS cells assessed as caspase-3 cleavage at 0.1 to 0.4 uM incubated for 48 hrs by western blot analysis; type: functional, cell-based; conditions: dose 0.1-0.4 µM; outline: as §7

Nc1nc(Cl)nc2c1ncn2[C@@H]1O[C@H](COC(C(=O)O)C(=O)O)[C@@H](O)[C@@H]1F
IC50 [1]: 27 µM | IC50 (143B): > 341 µM | Kd (CD99 antigen [2]): 2467 10^-6/s | IC50 (HOS): > 400 µM | Activity (U2OS [3]): inactive | Kd (CD99 antigen [4]): 1.5 µM | IC50 (RD): > 400 µM | IC50 [5]: 27 µM | Activity (U2OS [6]): inactive | IC50 (SJRH30): > 341 µM | Activity (TC-32 [7]): Active | IC50 (SAOS-2): ≥ 400 µM | IC50 [8]: 5.17 µM | Activity (U2OS [9]): inactive | IC50 (U2OS [10]): ≥ 400 µM | IC50 (U-87 MG): > 400 µM | IC50 (PC-3): > 400 µM | Ka [11]: 1700 M⁻¹ s⁻¹ | IC50 (HeLa): > 400 µM | Activity (TC-32 [12]): Active | IC50 [13]: > 341 µM | Activity (TC-32 [14]): Active | Activity [15]: Active | IC50 [16]: 27 µM | IC50 [17]: 27 µM | IC50 (A 172): > 341 µM | IC50 (TC-32 [18]): 27 µM | IC50 at 48 h [19]: > 341 µM | IC50 (A549): > 400 µM | IC50 [20]: 27 µM

Nc1nc(Cl)nc2c1ncn2[C@@H]1O[C@H](CO)[C@@H](O)[C@@H]1F [CLOFARABINE]
IC50 [1]: 0.18 µM | Activity (U2OS [21]): inactive | Activity (TC-32 [22]): Active | IC50 (SAOS-2): ≥ 50 µM | IC50 [8]: 0.09 µM | Activity (TC-32 [23]): Active | Activity (TC-32 [24]): Active | IC50 (U2OS [10]): ≥ 50 µM | Activity (U2OS [25]): inactive | IC50 (TC-32 [18]): 0.13 µM | Activity (U2OS [26]): inactive

Nc1ncnc2c1ncn2[C@@H]1O[C@H](C(=O)O)[C@@H](O)[C@@H]1F
IC50 [1]: ≥ 50 µM | IC50 (SAOS-2): ≥ 50 µM | IC50 [8]: ≥ 50 µM | IC50 (U2OS [10]): ≥ 50 µM | IC50 (TC-32 [18]): ≥ 50 µM

Nc1nc(-c2ccncc2)nc2c1ncn2[C@H]1C[C@H](O)[C@@H](CO)O1
IC50 [1]: ≥ 50 µM | IC50 (SAOS-2): ≥ 50 µM | IC50 [8]: ≥ 50 µM | IC50 (U2OS [10]): ≥ 50 µM | IC50 (TC-32 [18]): ≥ 50 µM

Nc1nc(-c2ccsc2)nc2c1ncn2[C@H]1C[C@H](O)[C@@H](CO)O1
IC50 [1]: ≥ 50 µM | IC50 (SAOS-2): ≥ 50 µM | IC50 [8]: ≥ 50 µM | IC50 (U2OS [10]): ≥ 50 µM | IC50 (TC-32 [18]): ≥ 50 µM

Nc1nc(Cl)nc2c1ncn2[C@H]1C[C@H](O)[C@@H](CO)O1 [CLADRIBINE]
IC50 [1]: 1.49 µM | IC50 (SAOS-2): ≥ 50 µM | IC50 [8]: 1.1 µM | IC50 (U2OS [10]): ≥ 50 µM | IC50 (TC-32 [18]): 2.92 µM
